NR2E3 ag-1: agonists of human nuclear receptor NR2E3; 0.12% of 320,000 active; GST-NR2E3/biotin-RetCOR TR-FRET, 1536-well; inhibition of corepressor binding, % at 4.78 µM; Q9Y5X4;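 active = percent inhibition above the cutoff of mean plus 3 SD of all tested compounds, set per screening campaign, cut at about 20% in these data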;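 also: 0% = DMSO wells and 100% = biotin wells as full block of FRET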
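System: GST-NR2E3 and biotin-RetCOR proteins; probe or stimulus: 7 nM biotin-RetCOR; doses: compound at 4.8 µM, single dose; schedule: Compound–protein incubation for 5 h at 4 °C; detection: time-resolved FRET; read-out: percent inhibition; controls: biotin wells as high control, 0.6% DMSO wells as low control; format: 1536-well plates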
NR2E3 ag-2: activates human NR2E3 receptor; Q9Y5X4; CHO-S Gal4-NCOR/VP16-NR2E3 two-hybrid, luciferase; inhibition of corepressor binding, % at 3.98 µM; 0.35% of 360,000 active; AID 602229;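 active = inhibition above the mean of all tested compounds plus 3 SD, cut at about 70% in these data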;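 also: 0% = DMSO with NR2E3 transfected cells and 100% = cells lacking NR2E3 construct; higher means lower luciferase signal from less NR2E3 corepressor binding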
PG9 Ab binder: small molecules binding HIV-1 gp120 antibody PG9; TR-FRET gp120-PG9 antibody binding; inhibition, % at 6.7 µM; 0.43% of 360,000 active; AID 624416; in the data active = inhibition above about 8.5%
Rev-erbA mod: modulates human Rev-erb alpha binding to DNA; Rev-erbα–FITC-DNA binding, fluorescence polarization, 90 min; P20393; activity, % at 10 µM; 0.79% of 370,000 active;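 active = activity above about 14%, limit read from the data; passing the limit was not always enough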;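 also: 0% = DMSO wells with 35 nM protein and 100% = DMSO wells with 750 nM protein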
Target sequence (P20393 whole entry, looked up): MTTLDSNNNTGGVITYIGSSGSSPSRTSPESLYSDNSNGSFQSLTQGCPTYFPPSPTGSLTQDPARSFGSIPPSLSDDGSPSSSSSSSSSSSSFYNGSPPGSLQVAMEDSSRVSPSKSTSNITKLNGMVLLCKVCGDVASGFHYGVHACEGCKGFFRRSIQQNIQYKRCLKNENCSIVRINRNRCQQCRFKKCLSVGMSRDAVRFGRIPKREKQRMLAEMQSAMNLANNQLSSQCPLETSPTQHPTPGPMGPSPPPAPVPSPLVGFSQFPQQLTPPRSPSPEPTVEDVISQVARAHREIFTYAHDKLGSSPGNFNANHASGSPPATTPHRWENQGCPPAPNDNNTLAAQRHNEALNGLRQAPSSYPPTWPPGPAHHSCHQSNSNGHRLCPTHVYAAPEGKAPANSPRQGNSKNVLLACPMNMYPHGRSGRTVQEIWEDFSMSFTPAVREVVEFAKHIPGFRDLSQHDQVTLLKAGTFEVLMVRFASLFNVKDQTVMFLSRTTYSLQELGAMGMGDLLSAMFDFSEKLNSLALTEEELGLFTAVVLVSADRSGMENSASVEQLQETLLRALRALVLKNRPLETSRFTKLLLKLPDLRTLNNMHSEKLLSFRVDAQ
NR2E3 ag confirm: confirmation of human NR2E3 agonists; shares compounds with NR2E3 ag-2; AID 624378; CHO-S mammalian two-hybrid NR2E3-NCOR, luciferase luminescence; 51% of 2,300 active; inhibition, % at 3.98 µM;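 active = average inhibition above a cutoff equal to the mean inhibition of all tested compounds plus one SD, cut at about 70% in these data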;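 also: 0% = DMSO in NR2E3 cells and 100% = DMSO in cells lacking NR2E3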
VP16 counter: counter-screen for NR2E3 agonists: GAL4-VP16 reporter inhibitors. shares compounds with NR2E3 ag-2. CHO-S GAL4-VP16 luciferase reporter, luminescence. inhibition, % at 3.98 µM. 29% of 2,300 active. AID 624379;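 active = mean inhibition above a cutoff equal to the average over all tested compounds plus one standard deviation, cut at about 70% in these data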;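 also: luciferase from a UAS reporter driven by GAL4-VP16 transactivation; 0% = DMSO with VP16-transfected cells and 100% = DMSO with cells lacking VP16; higher means less reporter light so more repression of VP16 activity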
* marks the source's active call; other numbers are inactive results. Hits are enriched below; roughly 1.4% of the tested compounds scored in any of these assays.

How did Clc1ccc2nc(-c3ccccn3)c(Nc3ccc4c(c3)OCO4)n2c1 do in these assays?
NR2E3 ag-1: 2; NR2E3 ag-2: 52; PG9 Ab binder: 0; Rev-erbA mod: 9; NR2E3 ag confirm: -66; VP16 counter: -87

How did Cn1c(=O)cc(-c2ccccc2)c2ccccc21 do in these assays?
NR2E3 ag-1: 4; NR2E3 ag-2: 5; PG9 Ab binder: 0; Rev-erbA mod: 3

How did CC(=O)N1CCc2cc(S(=O)(=O)NCc3ccc(C)cc3)ccc21 do in these assays?
NR2E3 ag-1: 1; NR2E3 ag-2: 53; PG9 Ab binder: -1; Rev-erbA mod: 3; NR2E3 ag confirm: 52; VP16 counter: 62

How did COc1ccc(C2=NN(C(=O)CCCC(=O)O)C(c3cccs3)C2)cc1OC (centres undefined) do in these assays?
NR2E3 ag-1: 6; NR2E3 ag-2: -11; PG9 Ab binder: 0; Rev-erbA mod: 0

Results for COc1ccc(NC(=O)c2sc(=O)n(Cc3cccc(C(F)(F)F)c3)c2C)cc1OC ?
NR2E3 ag-2: 55; PG9 Ab binder: -2; Rev-erbA mod: 5; NR2E3 ag confirm: 73*; VP16 counter: 39

What do the screens show for `CCn1c(=O)c(C(=O)Nc2nc3ccccc3[nH]2)c(O)c2ccccc21`?
NR2E3 ag-1: 2; NR2E3 ag-2: 57; PG9 Ab binder: 0; Rev-erbA mod: -8; NR2E3 ag confirm: 14; VP16 counter: 44

What do the screens show for `COc1ccc2[nH]c3c(N4CCc5ccccc5C4)ncnc3c2c1`?
NR2E3 ag-1: -3; NR2E3 ag-2: -23; PG9 Ab binder: -1; Rev-erbA mod: -4

Results for CCOC(=O)C1=CN(C)CCC1=O ?
NR2E3 ag-2: 1; PG9 Ab binder: 0; Rev-erbA mod: 1

What do the screens show for `CC(=O)/C(=N/Nc1cccc(Cl)c1)N1CCOCC1`?
NR2E3 ag-1: 6; NR2E3 ag-2: 64; PG9 Ab binder: -2; Rev-erbA mod: 3; NR2E3 ag confirm: 7; VP16 counter: -18

How did COCC1CCN(C(=O)c2cc(COc3ccc4ncccc4c3)on2)CC1 do in these assays?
NR2E3 ag-1: 4; NR2E3 ag-2: 68; PG9 Ab binder: 0; Rev-erbA mod: -3; NR2E3 ag confirm: 91*; VP16 counter: 75*

Results for O=C(Nc1ccccc1C(=O)Nc1nnc(C(F)(F)F)s1)c1ccccc1 ?
NR2E3 ag-1: 2; NR2E3 ag-2: 72*; PG9 Ab binder: -1; Rev-erbA mod: 1; NR2E3 ag confirm: 99*; VP16 counter: 94*

Results for OC(c1ccccc1)c1ncc(-c2ccccc2F)[nH]1 (centres undefined) ?
NR2E3 ag-2: -55; PG9 Ab binder: 1; Rev-erbA mod: -8

Results for O=[N+]([O-])c1ccc(O)c2ncccc12 ?
NR2E3 ag-1: -3; NR2E3 ag-2: 103*; PG9 Ab binder: -3; Rev-erbA mod: 14; NR2E3 ag confirm: 81*; VP16 counter: 41

How did CCN(CC)c1ccc(/C=C(\C#N)c2ccccn2)cc1 do in these assays?
NR2E3 ag-1: 4; NR2E3 ag-2: -70

What do the screens show for `O=C(NC(=S)N1CCN(c2c(Cl)cccc2[N+](=O)[O-])CC1)c1cccs1`?
NR2E3 ag-1: 3; NR2E3 ag-2: 54; PG9 Ab binder: 0; Rev-erbA mod: 1; NR2E3 ag confirm: 39; VP16 counter: 35

What do the screens show for `CCCCOCCCNc1ncnc2c1[nH]c1ccccc12`?
NR2E3 ag-1: 0; NR2E3 ag-2: 87*; PG9 Ab binder: -3; Rev-erbA mod: -4; NR2E3 ag confirm: 96*; VP16 counter: 82*

How did Cc1ccc2ccc3cccnc3c2n1 do in these assays?
NR2E3 ag-1: 1; NR2E3 ag-2: 67; PG9 Ab binder: 0; Rev-erbA mod: 3; NR2E3 ag confirm: 45; VP16 counter: 9

How did Cc1cc(C(=O)CSc2nc3ccccc3[nH]2)c(C)n1CC1CCCO1 (centres undefined) do in these assays?
NR2E3 ag-1: -2; NR2E3 ag-2: 84*; PG9 Ab binder: -2; Rev-erbA mod: -6; NR2E3 ag confirm: 87*; VP16 counter: 51

What do the screens show for `Cn1ncc(Cl)c(Oc2ccccc2)c1=O`?
NR2E3 ag-1: 4; NR2E3 ag-2: -11; Rev-erbA mod: 5

How did Cc1sc2ncnc(NCc3cccs3)c2c1C do in these assays?
NR2E3 ag-1: 3; NR2E3 ag-2: 78*; PG9 Ab binder: 0; Rev-erbA mod: -3; NR2E3 ag confirm: 96*; VP16 counter: 81*

What do the screens show for `COc1ccccc1C(=O)N1CCN(CCNC(=O)C(=O)Nc2ccc(Br)c(C)c2)CC1`?
NR2E3 ag-1: 8; NR2E3 ag-2: 49; PG9 Ab binder: -1; Rev-erbA mod: -5; NR2E3 ag confirm: 39; VP16 counter: 36

Results for COc1ccc(-c2nn(-c3ccccc3)cc2C(=O)N2CCN(S(=O)(=O)c3ccccc3C#N)CC2)cc1 ?
NR2E3 ag-1: 1; NR2E3 ag-2: -14; PG9 Ab binder: 1; Rev-erbA mod: -4

What do the screens show for `COc1ccc(/C=N\NC(=O)c2ccccc2Br)cc1COc1c(F)c(F)cc(F)c1F`?
NR2E3 ag-1: 0; NR2E3 ag-2: 49; PG9 Ab binder: 3; Rev-erbA mod: 13; NR2E3 ag confirm: 35; VP16 counter: 51

How did CC(Nc1ncnc2sccc12)c1ccccc1 (centres undefined) do in these assays?
NR2E3 ag-1: -2; NR2E3 ag-2: 106*; PG9 Ab binder: 0; Rev-erbA mod: -3; NR2E3 ag confirm: 97*; VP16 counter: 86*

Results for O=C(NCCCSc1ccccc1)c1cc(Cl)ccc1O ?
NR2E3 ag-2: 78*; PG9 Ab binder: -2; Rev-erbA mod: 1; NR2E3 ag confirm: 99*; VP16 counter: 87*

How did O=S(=O)(c1cc(C(F)(F)F)ccc1Cl)N1CCN(c2ncnc3ccccc23)CC1 do in these assays?
NR2E3 ag-2: 99*; PG9 Ab binder: -3; Rev-erbA mod: 9; NR2E3 ag confirm: 95*; VP16 counter: 86*

How did Cc1ccnc(NC(=O)CSc2cc(=O)n(C)c3ccccc23)c1 do in these assays?
NR2E3 ag-1: -2; NR2E3 ag-2: 67; PG9 Ab binder: -1; Rev-erbA mod: 0; NR2E3 ag confirm: 89*; VP16 counter: 20

How did CCOc1ccc(-c2nc(CSCC(=O)NC3CC3)c(C)o2)cc1 do in these assays?
NR2E3 ag-1: 2; NR2E3 ag-2: 109*; NR2E3 ag confirm: 95*; VP16 counter: 95*

What do the screens show for `CC(C)Oc1cccc(C(=O)C2CCCN(C(=O)c3noc4c3CCCC4)C2)c1` (centres undefined)?
NR2E3 ag-1: 1; NR2E3 ag-2: 5; PG9 Ab binder: -1; Rev-erbA mod: 3

Compound activity (PubChem)
